In data set [1] the test system is Mus musculus. The data set can be described thus: (§1) Suppressive blood schizonticidal antimalarial activity evaluated in the trophozoite-induced Plasmodium berghei infection in mice (Mus musculus) at a dose 80 mg/kg. It is filed as ADME, organism-based. On the set-up: dose 80 mg/kg. The note with it: in vivo. A digest of the protocol:
(§2)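 Run at the Rane Laboratory in mice infected with blood-induced P. berghei, five animals per group. Activity is the increase in mean survival time over untreated infected controls. A compound counts as active when treated-group MST is more than twice the control MST. Cures are mice surviving at 60 days postinfection.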

The test system of data set [2] is Mus musculus. The data set can be described thus: Suppressive blood schizonticidal antimalarial activity evaluated in the trophozoite-induced Plasmodium berghei infection in mice (Mus musculus) at a dose 320 mg/kg given as no. of toxic deaths. The class given is functional. Put shortly: (§3)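 Rane Laboratory mouse test with blood-induced P. berghei infection, five mice per group. Toxic deaths are deaths occurring before the 6th day postinfection.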

Data set [3] has as its system Mus musculus. As to the kind of experiment: Suppressive blood schizonticidal antimalarial activity evaluated in the trophozoite-induced Plasmodium berghei infection in mice (Mus musculus) at a dose 10 mg/kg. The class given is functional. Put shortly: as §2
The subject of data set [4] is Mus musculus. The data set can be described thus: Suppressive blood schizonticidal antimalarial activity evaluated in the trophozoite-induced Plasmodium berghei infection in mice (Mus musculus) at a dose 40 mg/kg. On the set-up: unit not given beside the values. The class given is functional. A digest of the protocol: as §2
Data set [5] deals with Mus musculus. As to the kind of experiment: (§4) Suppressive blood schizonticidal antimalarial activity evaluated in the trophozoite-induced Plasmodium berghei infection in mice (Mus musculus) at a dose 160 mg/kg. The note with it: in vivo. On the set-up: dose 160 mg/kg. The class given is ADME, organism-based. Put shortly:
as §2

Data set [6] concerns Plasmodium cynomolgi. As to the kind of experiment: Cures in Plasmodium cynomolgi infected Rhesus monkeys (Macaca mulatta) on 0.1 mg/kg/day after 7 days (x7); cured 0 of 2. The class given is functional.
Data set [7] relates to Plasmodium cynomolgi. The data set can be described thus: Cures in Plasmodium cynomolgi infected Rhesus monkeys (Macaca mulatta) on 0.316 mg/kg/day after 7 days; cures 2 of 2. It is filed as functional.
In data set [8] the test system is Plasmodium berghei. The data set can be described thus: Suppressive blood schizonticidal antimalarial activity evaluated in the trophozoite-induced Plasmodium berghei infection in mice (Mus musculus) at a dose 640 mg/kg given as number of toxic deaths. The class given is toxicity, organism-based. On the set-up: dose 640 mg/kg. The settings on record: in vivo. Put shortly:
as §3

The subject of data set [9] is Plasmodium cynomolgi. The data set can be described thus: Cures in Plasmodium cynomolgi infected Rhesus monkeys (Macaca mulatta) on 10.0 mg/kg/day after 7 days; cured 1 of 1. It is filed as functional.
For data set [10], the system named is Plasmodium cynomolgi. As to the kind of experiment: Cures in Plasmodium cynomolgi infected Rhesus monkeys (Macaca mulatta) on 1 mg/kg/day after 7 days; cured 3 of 3. The class given is functional.
The test system of data set [11] is Plasmodium berghei. The data set can be described thus: Blood schizonticidal antimalarial activity in the trophozoite-induced Plasmodium berghei infection in mice (Mus musculus) at 20 mg/kg. It is filed as functional. On the set-up: unit not given beside the values. Put shortly: as §2
The test system of data set [12] is Mus musculus. As to the kind of experiment: Suppressive blood schizonticidal antimalarial activity evaluated in the trophozoite-induced Plasmodium berghei infection in mice (Mus musculus) at a dose 80 mg/kg given as no. of cures. The class given is functional. A digest of the protocol: (§5)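 Run at the Rane Laboratory with blood-induced P. berghei infections in mice, five animals per group. A cure is a mouse surviving to 60 days postinfection. Deaths before day 6 are recorded separately as toxic deaths. Activity is scored from the increase in mean survival time over untreated controls, and counts as active when treated MST is more than twice control MST.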

Data set [13] has as its system Plasmodium cynomolgi. As to the kind of experiment: Cures in Plasmodium cynomolgi infected Rhesus monkeys (Macaca mulatta) on 1 mg/kg/day after 7 days; cured 3 of 4. The class given is functional.
For data set [14], the system named is Mus musculus. The description is as §4. The class given is functional. A digest of the protocol:
as §2

In data set [15] the test system is Plasmodium berghei. As to the kind of experiment: Blood schizonticidal activity in trophozoite-induced Plasmodium berghei infected mice (Mus musculus) at 40 mg/kg; numbers cured. The class given is functional. Put shortly: as §5
For data set [16], the system named is Plasmodium cynomolgi. As to the kind of experiment: Cures in Plasmodium cynomolgi infected Rhesus monkeys (Macaca mulatta) on 0.316 mg/kg/day after 7 days; cured 0 of 2. The class given is functional.
Data set [17] concerns Mus musculus. As to the kind of experiment: Suppressive blood schizonticidal antimalarial activity evaluated in the trophozoite-induced Plasmodium berghei infection in mice (Mus musculus) at a dose 320 mg/kg. The class given is functional. A digest of the protocol:
as §2

Data set [18] has as its system Mus musculus. As to the kind of experiment: Suppressive blood schizonticidal antimalarial activity evaluated in the trophozoite-induced Plasmodium berghei infection in mice (Mus musculus) at a dose 640 mg/kg given as no. of cures. The class given is functional. Put shortly: as §5
Data set [19] deals with Plasmodium cynomolgi. The data set can be described thus: Cures in Plasmodium cynomolgi infected Rhesus monkeys (Macaca mulatta) on 1 mg/kg/day after 7 days; cured 0 of 2. It is filed as functional.
Data set [20] concerns Mus musculus. The data set is described as §1. On the set-up: unit not given beside the values. It is filed as functional. A digest of the protocol: as §2
Data set [21] relates to Plasmodium cynomolgi. As to the kind of experiment: Cures in Plasmodium cynomolgi infected Rhesus monkeys (Macaca mulatta) on 10.0 mg/kg/day after 7 days; cured 2 of 2. It is filed as functional.
Data set [22] concerns Plasmodium cynomolgi. The data set can be described thus: Radical curative antimalarial activity against Plasmodium cynomolgi in Rhesus monkeys (Macaca mulatta) at 0.316 mg/kg/day over 7 days; cured 3 of 5. It is filed as functional.
Data set [23] concerns Mus musculus. The data set can be described thus: Suppressive blood schizonticidal antimalarial activity evaluated in the trophozoite-induced Plasmodium berghei infection in mice (Mus musculus) at a dose 40 mg/kg given as number of toxic deaths. The class given is ADME, organism-based. On the set-up: dose 40 mg/kg. The note with it: in vivo. Put shortly:
as §3

The test system of data set [24] is Mus musculus. As to the kind of experiment: Suppressive blood schizonticidal antimalarial activity evaluated in the trophozoite-induced Plasmodium berghei infection in mice (Mus musculus) at a dose 5 mg/kg given as no. of cures. It is filed as functional. A digest of the protocol: as §5
Data set [25] concerns Mus musculus. The data set can be described thus: Suppressive blood schizonticidal antimalarial activity evaluated in the trophozoite-induced Plasmodium berghei infection in mice (Mus musculus) at a dose 2.5 mg/kg given as number of cures. The class given is functional. Put shortly:
as §5

Data set [26] concerns Mus musculus. As to the kind of experiment: Suppressive blood schizonticidal antimalarial activity evaluated in the trophozoite-induced Plasmodium berghei infection in mice (Mus musculus) at a dose 10 mg/kg given as no. of cures. It is filed as functional. A digest of the protocol:
as §5

Data set [27] relates to Mus musculus. As to the kind of experiment: Suppressive blood schizonticidal antimalarial activity evaluated in the trophozoite-induced Plasmodium berghei infection in mice (Mus musculus) at a dose 20 mg/kg given as number of toxic deaths. It is filed as ADME, organism-based. On the set-up: dose 20 mg/kg. The settings on record: in vivo. Put shortly:
as §3

The test system of data set [28] is Plasmodium cynomolgi. As to the kind of experiment: Cures in Plasmodium cynomolgi infected Rhesus monkeys (Macaca mulatta) on 0.1 mg/kg/day after 7 days; cured 1 of 3. The class given is functional.
The test system of data set [29] is Plasmodium cynomolgi. As to the kind of experiment: Cures in Plasmodium cynomolgi infected Rhesus monkeys (Macaca mulatta) on 1 mg/kg/day after 7 days; cured 2 of 2. The class given is functional.
The subject of data set [30] is Mus musculus. The data set can be described thus: Suppressive blood schizonticidal antimalarial activity evaluated in the trophozoite-induced Plasmodium berghei infection in mice (Mus musculus) at a dose 20 mg/kg given as no. of cures. The class given is functional. Put shortly:
as §5

Data set [31] relates to Mus musculus. The data set can be described thus: Suppressive blood schizonticidal antimalarial activity evaluated in the trophozoite-induced Plasmodium berghei infection in mice (Mus musculus) at a dose 160 mg/kg given as no. of toxic deaths. It is filed as functional. Put shortly: as §3
In data set [32] the test system is Mus musculus. As to the kind of experiment: Suppressive blood schizonticidal antimalarial activity evaluated in the trophozoite-induced Plasmodium berghei infection in mice (Mus musculus) at a dose 5 mg/kg. It is filed as functional. On the set-up: unit not given beside the values. Put shortly: as §2
Data set [33] concerns Plasmodium cynomolgi. The data set can be described thus: Cures in Plasmodium cynomolgi infected Rhesus monkeys (Macaca mulatta) on 1 mg/kg/day after 7 days; cured 1 of 1. It is filed as functional.
Data set [34] has as its system Plasmodium cynomolgi. As to the kind of experiment: Cures in Plasmodium cynomolgi infected Rhesus monkeys (Macaca mulatta) on 0.316 mg/kg/day after 7 days; cured 2 of 3. The class given is functional.
In data set [35] the test system is Mus musculus. The data set can be described thus: Suppressive blood schizonticidal antimalarial activity evaluated in the trophozoite-induced Plasmodium berghei infection in mice (Mus musculus) at a dose 80 mg/kg given as no. of toxic deaths. It is filed as functional. Put shortly: as §3
Data set [36] deals with Plasmodium cynomolgi. The data set can be described thus: Radical curative antimalarial activity against Plasmodium cynomolgi infected Rhesus monkeys (Macaca mulatta) after 7 days at 0.1 mg/kg/day dose; cured 2 of 4. It is filed as functional.

Data on 5 compounds can be found in ChEMBL document CHEMBL1123779, “Modifications of primaquine as antimalarials. 4. 5-Alkoxy derivatives of primaquine” (J Med Chem, 1987).

Molecules are shown by their SMILES.

On to `CCCOc1c(OC)cc(NC(C)CCCN)c2ncccc12` (centres undefined), for which the Toxic deaths in data set [1] came to 1; in [2], 5; in data set [5], 5; in data set [8], 5. Further, the “Delta MST” value in data set [3] was 3.7; in [4], 8.3; in [11], 4.5. For the same compound, the Cures/no. of animals in [6] was found to be 0; in data set [7] it was 2; in data set [9], 1; in [10] it was 3.

Take `CCCCCCOc1c(OC)cc(NC(C)CCCN)c2ncc(C)cc12` (centres undefined): the Cures in data set [12] is on record as 1; in data set [15], 2. Also, the results for the Toxic deaths in data set [2] and in [8] were 3 and 4, respectively. The Cures/no. of animals in data set [13] is reported as 3; in data set [6], 0; in data set [16], 0. For the same compound, the “Delta MST” value in data set [14] came out at 7.6; in [3], 0.2; in data set [11] it was 8.2.

Regarding `COc1cc(NC(C)CCCN)c2nccc(C)c2c1` (centres undefined), the “Delta MST” value in data set [17] is 10; in data set [14], 9; in data set [4] it was 4.9; in [20], 5.5; in data set [11], 3.1. The compound further showed a Cures in data set [18] of 3. The Cures/no. of animals in data set [19] worked out at 2; in data set [21], 2; in data set [16] it was 0.

In the case of `COc1cc(NC(C)CCCN)c2nccc(C)c2c1OCCCCCCOCc1ccccc1` (centres undefined), the results for the Cures/no. of animals in data set [22], in [28] and in [29] were 3, 1 and 2, respectively. The figures for the Toxic deaths in data set [23] and in [27] were 5 and 2, respectively. Besides, the Cures in data set [24] was determined as 2; in data set [25] it was 1; in data set [26] it was 4.

On to `CCCCCCOc1c(OC)cc(NC(C)CCCN)c2nc(C)cc(C)c12` (centres undefined), for which the Cures in data set [30] came out at 2; in [26], 1; in data set [15], 5. Further, the Toxic deaths in data set [2], in data set [31], in data set [8] and in data set [35] was 5 each time. Further, in data set [32], the “Delta MST” value was 7.3. Besides, the Cures/no. of animals came to 1 in [33], 2 in data set [34] and 2 in data set [36].
